Measurements taken from ChEMBL document CHEMBL1143578, “From 1-acyl-beta-lactam human cytomegalovirus protease inhibitors to 1-benzyloxycarbonylazetidines with improved antiviral activity. A straightforward approach to convert covalent to noncovalent inhibitors” (J Med Chem, 2005).
pEC50: −log10 of the molar value.

Key:
HEL [1] = assay: Minimum cytotoxic concentration required to cause a microscopically visible alteration of HEL fibroblast cell morphology; format: functional; conditions: Homo sapiens
Procedure, shortened: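 HEL cell morphology was examined under the microscope after compound exposure. MCC is the lowest concentration producing a detectable alteration in morphology.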

HEL [2] = assay: Effective concentration required to inhibit human cytomegalo virus Davis induced cytopathicity in HEL fibroblast cell line after 7 days of postinfection; format: functional, cell-based; conditions: 168 h
Procedure, shortened: (§1)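 Confluent HEL fibroblasts were infected with 100 PFU/well for 2 h, then residual virus was removed. Cells were incubated with a range of compound concentrations, in duplicate, for 7 days at 37 °C. Cells were ethanol-fixed and Giemsa-stained, and cytopathogenicity was scored microscopically. EC50 was read from plots of % cytopathogenicity against concentration.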

HEL [3] = assay: Effective concentration required to inhibit human cytomegalo virus AD-169 induced cytopathicity in HEL fibroblast cell line after 7 days of postinfection; format: functional, cell-based; conditions: 168 h; procedure, shortened: as §1
HEL [4] = assay: Effective concentration required to reduce Varicella-Zoster virus OKA(TK) plaque formation after 5 days in HEL fibroblast cell line; format: functional, cell-based; conditions: Homo sapiens, 120 h
Procedure, shortened: (§2)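 Confluent HEL cells were inoculated with VZV at 20 PFU/well for 2 h. Residual virus was removed and varying compound concentrations were added in duplicate. Plaques were counted after 5 days. EC50 is the concentration halving plaque formation relative to untreated controls.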

HEL [5] = assay: Effective concentration required to reduce Varicella-Zoster virus 07/1(TK-) plaque formation after 5 days in HEL fibroblast cell line; format: functional, cell-based; conditions: Homo sapiens, 120 h; procedure, shortened: as §2
HEL [6] = assay: Cytotoxic concentration required to reduce HEL cell growth; format: functional; conditions: Homo sapiens
Procedure, shortened: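 HEL cells seeded at 5 × 10³ cells/well and allowed to proliferate 24 h, then exposed to a range of compound concentrations for 3 days at 37 °C. Cell number was counted with a Coulter counter. CC50 is the concentration giving 50% growth reduction versus untreated controls, read from plots of cell number (% of control) against concentration.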

Compound: CNC(=O)[C@H](C)NC(=O)C1(Cc2ccccc2)CCN1C(=O)OCc1ccccc1 (stereo not given in full)
- MCC (HEL [1]): > 50 µM
- pEC50 (HEL [2]): 5.30
- pEC50 (HEL [3]): 5.13
- pEC50 (HEL [4]): < 4.30
- pEC50 (HEL [5]): < 4.30
- CC50 (HEL [6]): > 50 µM

Compound: C[C@H](NC(=O)C1(Cc2ccccc2)CCN1C(=O)OCc1ccccc1)C(=O)OC(C)(C)C (stereo not given in full)
- MCC (HEL [1]): 80 µM
- pEC50 (HEL [2]): 5.36
- pEC50 (HEL [3]): 4.80
- pEC50 (HEL [4]): 4.80
- pEC50 (HEL [5]): < 4.80
- CC50 (HEL [6]): 33 µM

Compound: COC(=O)[C@@]1(Cc2ccccc2)CCN1C(=O)N[C@@H](C)c1ccccc1
- MCC (HEL [1]): > 50 µM
- pEC50 (HEL [3]): < 4.70
- pEC50 (HEL [4]): < 4.30
- pEC50 (HEL [5]): < 4.30
- CC50 (HEL [6]): > 50 µM

Compound: C[C@H](NC(=O)C1(Cc2ccccc2)CCN1C(=O)OCc1ccccc1)C(N)=O (stereo not given in full)
- MCC (HEL [1]): ≥ 400 µM
- pEC50 (HEL [2]): 4.49
- pEC50 (HEL [3]): 4.41
- pEC50 (HEL [4]): < 4.10
- pEC50 (HEL [5]): < 4.10
- CC50 (HEL [6]): 50 µM

Compound: COC(=O)[C@]1(Cc2ccccc2)CCN1C(=O)N[C@@H](C)c1ccccc1
- MCC (HEL [1]): > 50 µM
- pEC50 (HEL [3]): < 4.70
- pEC50 (HEL [4]): 4.30
- pEC50 (HEL [5]): 4.30
- CC50 (HEL [6]): > 50 µM

Compound: CC(C)(C)NC(=O)C1(Cc2ccccc2)CCN1C(=O)OCc1ccccc1 (stereo not given)
- MCC (HEL [1]): ≥ 16 µM
- pEC50 (HEL [2]): 5.36
- pEC50 (HEL [3]): 5.26
- pEC50 (HEL [4]): < 5.49
- pEC50 (HEL [5]): < 4.80
- CC50 (HEL [6]): 36 µM

Compound: C[C@@H](NC(=O)N1CCC1(Cc1ccccc1)C(=O)OC(C)(C)C)c1ccccc1 (stereo not given in full)
- MCC (HEL [1]): 400 µM
- pEC50 (HEL [2]): 4.48
- pEC50 (HEL [3]): 4.40
- pEC50 (HEL [4]): 4.44
- pEC50 (HEL [5]): 4.60
- CC50 (HEL [6]): 57 µM

Compound: C[C@H](NC(=O)C1(Cc2ccccc2)CCN1C(=O)OCc1ccccc1)C(=O)O (stereo not given in full)
- MCC (HEL [1]): ≥ 400 µM
- pEC50 (HEL [2]): < 4.10
- pEC50 (HEL [3]): < 3.40
- pEC50 (HEL [4]): < 4.10
- pEC50 (HEL [5]): < 4.10
- CC50 (HEL [6]): 124 µM

Compound: COC(=O)N1CCC1(Cc1ccccc1)C(=O)N[C@@H](C)C(N)=O (stereo not given in full)
- MCC (HEL [1]): > 400 µM
- pEC50 (HEL [2]): < 3.40
- pEC50 (HEL [3]): < 3.40
- pEC50 (HEL [4]): < 3.40
- pEC50 (HEL [5]): 3.46
- CC50 (HEL [6]): > 200 µM

Compound: O=C(OCc1ccccc1)N1CCC1(Cc1ccccc1)C(=O)NC1CCCCC1 (stereo not given)
- MCC (HEL [1]): ≥ 16 µM
- pEC50 (HEL [2]): 5.49
- pEC50 (HEL [3]): 5.23
- pEC50 (HEL [4]): 5.11
- pEC50 (HEL [5]): 5.29
- CC50 (HEL [6]): 37 µM

Compound: COC(=O)[C@@]1(Cc2ccccc2)CC(=O)N1C(=O)N[C@@H](C)c1ccccc1
- MCC (HEL [1]): > 50 µM
- pEC50 (HEL [3]): < 4.30
- pEC50 (HEL [4]): < 4.30
- pEC50 (HEL [5]): < 4.30
- CC50 (HEL [6]): > 50 µM

Compound: CC(C)(C)OC(=O)C1(Cc2ccccc2)CC(=O)N1C(=O)OCc1ccccc1 (stereo not given)
- MCC (HEL [1]): 50 µM
- pEC50 (HEL [4]): 4.92
- pEC50 (HEL [5]): 5.10

Compound: C[C@@H](NC(=O)N1C(=O)C[C@@]1(Cc1ccccc1)C(=O)OC(C)(C)C)c1ccccc1
- MCC (HEL [1]): 200 µM
- pEC50 (HEL [4]): < 4.30
- pEC50 (HEL [5]): 4.64

Compound: C[C@@H](NC(=O)N1C(=O)C[C@]1(Cc1ccccc1)C(=O)OC(C)(C)C)c1ccccc1
- MCC (HEL [1]): > 200 µM
- pEC50 (HEL [4]): < 4.30
- pEC50 (HEL [5]): < 4.30

Compound: C[C@@H](NC(=O)N1C(=O)C[C@@]1(Cc1ccccc1)C(=O)O)c1ccccc1
- MCC (HEL [1]): > 200 µM
- pEC50 (HEL [2]): < 3.70
- pEC50 (HEL [5]): 3.82

Compound: C[C@H](NC(=O)N1C(=O)C[C@@]1(Cc1ccccc1)C(=O)OC(C)(C)C)c1ccccc1
- MCC (HEL [1]): 200 µM
- pEC50 (HEL [4]): 4.43
- pEC50 (HEL [5]): 4.70

Compound: C[C@@H](NC(=O)N1C(=O)C[C@]1(Cc1ccccc1)C(=O)O)c1ccccc1
- MCC (HEL [1]): 200 µM
- pEC50 (HEL [4]): < 3.70
- pEC50 (HEL [5]): < 3.70

Compound: C[C@H](NC(=O)N1C(=O)C[C@]1(Cc1ccccc1)C(=O)O)c1ccccc1
- MCC (HEL [1]): > 200 µM
- pEC50 (HEL [2]): < 3.70
- pEC50 (HEL [5]): 3.95

Compound: CC(C)(C)OC(=O)[C@]1(Cc2ccccc2)CC(=O)N1C(=O)Nc1ccccc1
- MCC (HEL [1]): 200 µM
- pEC50 (HEL [2]): 4.30
- pEC50 (HEL [3]): 4.30
- pEC50 (HEL [4]): 4.48
- pEC50 (HEL [5]): 4.89

Compound: COC(=O)[C@]1(Cc2ccccc2)CC(=O)N1C(=O)N[C@@H](C)c1ccccc1
- MCC (HEL [1]): > 50 µM
- pEC50 (HEL [3]): < 4.30
- pEC50 (HEL [4]): < 4.30
- pEC50 (HEL [5]): < 4.30
- CC50 (HEL [6]): > 50 µM

Compound: COC(=O)[C@H](C)NC(=O)C1(Cc2ccccc2)CCN1C(=O)OCc1ccccc1 (stereo not given in full)
- MCC (HEL [1]): 400 µM
- pEC50 (HEL [2]): < 4.10
- pEC50 (HEL [3]): < 4.10
- pEC50 (HEL [4]): < 4.10
- pEC50 (HEL [5]): < 4.10
- CC50 (HEL [6]): 50 µM

Compound: CC(C)(C)OC(=O)C1(Cc2ccccc2)CCN1C(=O)OCc1ccccc1 (stereo not given)
- MCC (HEL [1]): 5 µM
- pEC50 (HEL [2]): 6.22
- pEC50 (HEL [3]): 6.15
- pEC50 (HEL [4]): < 5.70
- pEC50 (HEL [5]): < 5.70

Compound: CC(C)(C)OC(=O)N1C(=O)CC1(Cc1ccccc1)C(=O)OC(C)(C)C (stereo not given)
- MCC (HEL [1]): > 200 µM
- pEC50 (HEL [2]): < 3.70
- pEC50 (HEL [3]): < 3.70

Compound: C[C@H](NC(=O)N1C(=O)C[C@@]1(Cc1ccccc1)C(=O)O)c1ccccc1
- MCC (HEL [1]): 200 µM
- pEC50 (HEL [4]): < 3.70
- pEC50 (HEL [5]): 3.96

Compound: O=C1C[C@H](Cc2ccccc2)N1C(=O)NCc1ccccc1
- CC50 (HEL [6]): > 250 µM

Compound: C[C@H](NC(=O)N1C(=O)C[C@]1(Cc1ccccc1)C(=O)OC(C)(C)C)c1ccccc1
- MCC (HEL [1]): 200 µM
- pEC50 (HEL [4]): < 4.30
- pEC50 (HEL [5]): 4.85

Compound: Nc1nc2c(ncn2COCCO)c(=O)[nH]1 [ACYCLOVIR]
- MCC (HEL [1]): > 1200 µM
- pEC50 (HEL [2]): 4.70
- pEC50 (HEL [3]): 4.77
- pEC50 (HEL [4]): 5.15
- pEC50 (HEL [5]): 3.95
- CC50 (HEL [6]): 511 µM

Compound: O=c1[nH]c(=O)n([C@H]2C[C@H](O)[C@@H](CO)O2)cc1/C=C/Br [BRIVUDINE]
- MCC (HEL [1]): 1200 µM
- pEC50 (HEL [2]): < 4.00
- pEC50 (HEL [3]): < 4.00
- pEC50 (HEL [5]): 3.99
- CC50 (HEL [6]): 249 µM

Compound: Nc1ccn(C[C@@H](CO)OCP(=O)(O)O)c(=O)n1 [CIDOFOVIR]
- MCC (HEL [1]): > 1400 µM
- pEC50 (HEL [2]): 6.00
- pEC50 (HEL [3]): 6.22

Compound: Nc1nc2c(ncn2COC(CO)CO)c(=O)[nH]1 [GANCICLOVIR]
- MCC (HEL [1]): > 1500 µM
